Experimental findings from ChEMBL document CHEMBL4406806, “Design, Synthesis, and Characterization of Ogerin-Based Positive Allosteric Modulators for G Protein-Coupled Receptor 68 (GPR68)” (J Med Chem, 2019) are described below.

Assay [1] addresses G-protein coupled receptor 68 (Homo sapiens) (UniProt Q15743). In words: Positive allosteric modulation of human GPR68 expressed in HEK293T cells co-expressing Gs assessed as stimulation of proton-mediated cAMP production by measuring allosteric affinity cooperativity in HBSS buffer containing pH 6.8 to 8.2 HEPES/pH 8.3 to 8.6 TAPS measured after 20 to 30 mins in presence of PDE inhibitor Ro 20-1724 by luciferase-glo reporter gene assay. In kind it is functional, cell-based. A digest of the protocol: (§1)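 Transient co-transfection of HEK293T with receptor and GloSensor plasmids using PEI, overnight, then replated in DMEM + 1% dFBS for 6–24 h. Luciferin 3.5 mM loaded for 1 h at 37 °C in HBSS/20 mM TAPS, pH 8.40. Proton series: Ca/Mg-free HBSS with MES (pH 5.60–6.70), HEPES (6.80–8.20) or TAPS (8.30–8.60), plus 10 μM Ro 20-1724. BSA 1 mg/mL added where solubility required. Luminescence read at 20–30 min. At least six 16-point proton curves across modulator concentrations, quadruplicate, ≥3 independent assays.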

The target in assay [2] is T1, Adenosine receptor A2a (Homo sapiens, UniProt P29274). The assay is described as follows: Agonist activity at recombinant human A2A receptor expressed in HEK293T cells co-expressing Gs assessed as stimulation of cAMP accumulation measured after 15 mins by Glosensor chemiluminescence assay. The class given is functional, cell-based. For orientation: cAMP levels reflect the balance of adenylyl cyclase and phosphodiesterase activity.
T1 sequence (P29274 whole entry): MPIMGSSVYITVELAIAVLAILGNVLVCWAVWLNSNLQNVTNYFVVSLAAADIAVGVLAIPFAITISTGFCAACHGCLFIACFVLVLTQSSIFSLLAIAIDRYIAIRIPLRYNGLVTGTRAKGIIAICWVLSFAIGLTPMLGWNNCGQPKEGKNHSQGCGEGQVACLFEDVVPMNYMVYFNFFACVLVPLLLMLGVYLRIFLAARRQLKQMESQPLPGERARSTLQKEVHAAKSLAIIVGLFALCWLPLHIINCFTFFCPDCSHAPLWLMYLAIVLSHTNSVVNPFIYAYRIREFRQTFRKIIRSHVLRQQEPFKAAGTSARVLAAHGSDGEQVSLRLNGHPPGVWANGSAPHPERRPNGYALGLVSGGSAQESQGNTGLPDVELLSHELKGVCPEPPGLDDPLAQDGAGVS

Assay [3] deals with T1, Adenosine receptor A2a. In words: Inverse agonist activity at recombinant human A2A receptor expressed in HEK293T cells co-expressing Gs assessed as decrease in cAMP accumulation measured after 15 mins by Glosensor chemiluminescence assay. In kind it is functional, cell-based.
In assay [4] the target is G-protein coupled receptor 68 (Homo sapiens) (UniProt Q15743). In words: Positive allosteric modulation of human GPR68 expressed in HEK293T cells co-expressing Gs assessed as stimulation of proton-mediated cAMP production by measuring efficacy cooperativity in HBSS buffer containing pH 6.8 to 8.2 HEPES/pH 8.3 to 8.6 TAPS measured after 20 to 30 mins in presence of PDE inhibitor Ro 20-1724 by luciferase-glo reporter gene assay. The class given is functional, cell-based. Put shortly:
as §1

The target in assay [5] is T1, Adenosine receptor A2a. The assay is described as follows: Antagonist activity at recombinant human A2A receptor expressed in HEK293T cells co-expressing Gs assessed as inhibition of NECA-stimulated cAMP accumulation preincubated for 15 mins followed by NECA addition and measured after 15 mins by Glosensor chemiluminescence assay. In kind it is functional, cell-based.

Assay [6] deals with G-prodeshotein coupled receptor 4 (Homo sapiens) (UniProt P46093). In words: Positive allosteric modulation of human GPR4 expressed in HEK293T cells co-expressing Gs assessed as stimulation of proton-mediated cAMP production at higher concentration in HBSS buffer containing pH 6.8 to 8.2 HEPES/pH 8.3 to 8.6 TAPS measured after 20 to 30 mins in presence of PDE inhibitor Ro 20-1724 by luciferase-glo reporter gene assay. The class given is functional, cell-based. A digest of the protocol:
as §1

Assay [7] concerns the target G-protein coupled receptor 68 (Homo sapiens) (UniProt Q15743). In words: Positive allosteric modulation of human GPR68 expressed in HEK293T cells co-expressing Gs assessed as stimulation of proton-mediated cAMP production by measuring allosteric index in HBSS buffer containing pH 6.8 to 8.2 HEPES/pH 8.3 to 8.6 TAPS measured after 20 to 30 mins in presence of PDE inhibitor Ro 20-1724 by luciferase-glo reporter gene assay. In kind it is functional, cell-based. A digest of the protocol: as §1

Assay [8] concerns the target Atypical chemokine receptor 3 (Homo sapiens, UniProt P25106). The assay is described as follows: Agonist activity at human ACKR3 expressed in HTLA cells assessed as stimulation of beta-arrestin recruitment at 1 uM incubated for 16 to 20 hrs by bright-glo luminescence assay. The class given is cell-based.
Assay [9] deals with G-protein coupled receptor 68 (Mus musculus) (UniProt Q8BFQ3). In words: Positive allosteric modulation of mouse GPR68 expressed in HEK293T cells co-expressing Gs assessed as stimulation of proton-mediated cAMP production by measuring allosteric affinity cooperativity in HBSS buffer containing pH 6.8 to 8.2 HEPES/pH 8.3 to 8.6 TAPS measured after 20 to 30 mins in presence of PDE inhibitor Ro 20-1724 by luciferase-glo reporter gene assay. In kind it is functional, cell-based. A digest of the protocol:
(§2)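 α, β and KB obtained by fitting proton responses with and without modulator to the standard allosteric operational model. Overall index is log(αβ/KB). Values are mean ± SEM from ≥3 independent assays, each run in triplicate or quadruplicate.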

For assay [10] the target is unchanged. The assay is described as follows: Positive allosteric modulation of mouse GPR68 expressed in HEK293T cells co-expressing Gs assessed as stimulation of proton-mediated cAMP production by measuring allosteric index in HBSS buffer containing pH 6.8 to 8.2 HEPES/pH 8.3 to 8.6 TAPS measured after 20 to 30 mins in presence of PDE inhibitor Ro 20-1724 by luciferase-glo reporter gene assay. The class given is functional, cell-based. A digest of the protocol: as §2

Assay [11] concerns the target G-protein coupled receptor 65 (Homo sapiens) (UniProt Q8IYL9). The assay is described as follows: Positive allosteric modulation of human GPR65 expressed in HEK293T cells co-expressing Gs assessed as stimulation of proton-mediated cAMP production at higher concentration in HBSS buffer containing pH 6.8 to 8.2 HEPES/pH 8.3 to 8.6 TAPS measured after 20 to 30 mins in presence of PDE inhibitor Ro 20-1724 by luciferase-glo reporter gene assay. In kind it is functional, cell-based. Put shortly:
as §1

Assay [12] deals with T1, Adenosine receptor A2a. In words: Displacement of [3H]ZM241385 from recombinant human A2A receptor incubated for 90 mins under dark condition by microbeta scintillation method.
Assay [13] concerns the target G-protein coupled receptor 68 (Mus musculus) (UniProt Q8BFQ3). In words: Positive allosteric modulation of mouse GPR68 expressed in HEK293T cells co-expressing Gs assessed as stimulation of proton-mediated cAMP production by measuring efficacy cooperativity in HBSS buffer containing pH 6.8 to 8.2 HEPES/pH 8.3 to 8.6 TAPS measured after 20 to 30 mins in presence of PDE inhibitor Ro 20-1724 by luciferase-glo reporter gene assay. In kind it is functional, cell-based. Put shortly: as §2

Molecules are shown by their SMILES. The source made the active and inactive calls. The calls are words filed in the database; no cut-off is given here.

Sequence of G-protein coupled receptor 68 (Homo sapiens) (Q15743 whole entry): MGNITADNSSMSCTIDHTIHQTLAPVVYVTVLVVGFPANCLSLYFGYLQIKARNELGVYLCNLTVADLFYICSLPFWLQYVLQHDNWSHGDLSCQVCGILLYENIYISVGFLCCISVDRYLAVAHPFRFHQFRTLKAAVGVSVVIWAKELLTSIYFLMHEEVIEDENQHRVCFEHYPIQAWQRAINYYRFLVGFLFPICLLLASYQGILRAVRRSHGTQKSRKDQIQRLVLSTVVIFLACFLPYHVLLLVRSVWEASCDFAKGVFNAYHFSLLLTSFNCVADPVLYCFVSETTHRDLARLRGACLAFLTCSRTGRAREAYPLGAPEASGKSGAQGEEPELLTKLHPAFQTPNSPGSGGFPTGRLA
Sequence of G-protein coupled receptor 68 (Mus musculus) (Q8BFQ3 whole entry): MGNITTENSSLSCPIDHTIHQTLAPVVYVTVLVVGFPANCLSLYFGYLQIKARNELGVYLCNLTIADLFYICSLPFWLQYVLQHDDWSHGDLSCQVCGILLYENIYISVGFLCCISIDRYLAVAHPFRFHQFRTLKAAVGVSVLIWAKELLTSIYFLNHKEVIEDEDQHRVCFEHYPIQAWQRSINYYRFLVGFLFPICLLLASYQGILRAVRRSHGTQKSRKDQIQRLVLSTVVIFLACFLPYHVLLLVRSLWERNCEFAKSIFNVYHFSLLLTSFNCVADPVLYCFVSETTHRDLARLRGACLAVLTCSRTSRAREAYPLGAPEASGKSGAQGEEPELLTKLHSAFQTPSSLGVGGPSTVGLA
Sequence of G-prodeshotein coupled receptor 4 (Homo sapiens) (P46093 whole entry, looked up): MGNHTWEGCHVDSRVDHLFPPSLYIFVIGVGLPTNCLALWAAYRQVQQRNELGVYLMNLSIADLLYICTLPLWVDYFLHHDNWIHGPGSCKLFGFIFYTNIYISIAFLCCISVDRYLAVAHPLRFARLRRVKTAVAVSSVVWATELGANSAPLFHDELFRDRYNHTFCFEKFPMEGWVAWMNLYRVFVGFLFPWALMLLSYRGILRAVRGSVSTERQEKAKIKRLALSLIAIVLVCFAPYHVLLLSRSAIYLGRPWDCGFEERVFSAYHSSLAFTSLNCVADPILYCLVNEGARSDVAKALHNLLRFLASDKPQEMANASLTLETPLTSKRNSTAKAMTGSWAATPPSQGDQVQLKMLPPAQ
Sequence of Atypical chemokine receptor 3 (P25106 whole entry): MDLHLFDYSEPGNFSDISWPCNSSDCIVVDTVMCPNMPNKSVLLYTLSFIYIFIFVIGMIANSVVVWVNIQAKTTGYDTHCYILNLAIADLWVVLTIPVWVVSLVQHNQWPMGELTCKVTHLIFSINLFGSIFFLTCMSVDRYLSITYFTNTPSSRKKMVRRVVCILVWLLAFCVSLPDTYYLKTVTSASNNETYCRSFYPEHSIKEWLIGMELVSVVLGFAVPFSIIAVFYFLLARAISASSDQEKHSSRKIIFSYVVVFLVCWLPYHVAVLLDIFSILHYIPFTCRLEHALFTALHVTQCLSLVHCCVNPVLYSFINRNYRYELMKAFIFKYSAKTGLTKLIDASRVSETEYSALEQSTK
Sequence of G-protein coupled receptor 65 (Homo sapiens) (Q8IYL9 whole entry): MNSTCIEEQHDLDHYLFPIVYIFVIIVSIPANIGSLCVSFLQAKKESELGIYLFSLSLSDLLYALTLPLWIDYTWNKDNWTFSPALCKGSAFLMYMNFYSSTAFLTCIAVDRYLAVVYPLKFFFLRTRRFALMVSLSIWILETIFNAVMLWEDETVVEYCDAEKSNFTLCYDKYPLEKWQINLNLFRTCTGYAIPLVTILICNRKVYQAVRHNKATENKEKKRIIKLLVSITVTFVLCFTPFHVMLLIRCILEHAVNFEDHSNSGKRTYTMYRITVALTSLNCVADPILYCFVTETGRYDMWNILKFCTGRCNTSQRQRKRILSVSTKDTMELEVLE

`Nc1nc(NCc2ccc(Cl)cc2)nc(-c2ccccc2CO)n1`: the log(activity) was 0.49 in assay [1], 0.41 in [4], 1.41 in [9] and -0.02 in [13]. The outcome (on Adenosine receptor A2a [2]; in [6]; in assay [8]; in assay [11]) was inactive. The IC50 (usually the concentration that inhibits the measured activity by half) on Adenosine receptor A2a [3] was determined as 1700 nM. In addition, the Ki – broadly, the dissociation constant of the complex between target and ligand, obtained from inhibition or displacement – at Adenosine receptor A2a [5] came to 6700 nM; at Adenosine receptor A2a [12] it was 300 nM. Also, the figures for the Activity index in assay [7] and in assay [10] were 6.11 and 5.68, respectively.
